# Data taken from paper PMC9292719 (Diabetes, Obesity & Metabolism, 2021).
# Marks after values point to notes of the source that are not given here.
# Tests used:
# healthy subjects [1] = assay: Safety: treatment-emergent adverse events; format: in vivo, human; conditions: single s.c. dose 0.2 U/kg; for Headache, number of subjects / Headache, percentage of subjects / Injection site erythema, number of subjects / Injection site erythema, percentage of subjects / Nasopharyngitis, number of subjects / Nasopharyngitis, percentage of subjects / Hypoglycaemia, events (one subject each): TEAE
# Procedure, shortened: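 In a randomized three-period crossover with washouts, each subject received a single 0.2 U/kg s.c. dose per period. Treatment-emergent adverse events were recorded per treatment and graded mild, moderate or severe. They were summarised descriptively by visit/treatment as subject counts, percentages and event numbers.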
# [2] = format: in vivo, human
# Procedure, shortened: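 Healthy volunteers in a randomized crossover each received a single 0.2 U/kg s.c. dose per period. Plasma was sampled predose and from 5 to 720 min postdose. Insulin aspart, with 15N-labelled internal standard, was captured on anti-insulin antibody magnetic beads and measured by UPLC-MS/MS (range 100-8000 pg/mL). AUC ratios and CIs came from Fieller's theorem. Time endpoints were summarised descriptively by treatment.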
# healthy subjects [3] = assay: Pharmacodynamics: automated euglycaemic glucose clamp; format: in vivo, human; conditions: Ref‐InsAsp‐US vs. Ref‐InsAsp‐EU (N = 65); two-sided 90% CI; Fieller's theorem
# Procedure, shortened: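 Healthy adults aged 18-65 with BMI 18.5-29.0 kg/m2 and fasting glucose ≤5.5 mmol/L. Randomized crossover: single 0.2 U/kg s.c. dose per period, 12- to 16-day washout. Before dosing, variable i.v. human insulin brought blood glucose to the 81 mg/dL target. Glucose infusion was then adjusted automatically over a 12 h clamp, GIR logged every minute. Partial-AUC ratios with CIs came from Fieller's theorem.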
# [4] = healthy subjects, single s.c. dose 0.2 U/kg, plasma, arithmetic mean (SD)
# [5] = Ref‐InsAsp‐US vs. Ref‐InsAsp‐EU (N = 66), two-sided 90% CI, Fieller's theorem
Substance,"Headache, number of subjects (healthy subjects [1])","Headache, percentage of subjects (healthy subjects [1]) [%]","Injection site erythema, number of subjects (healthy subjects [1])","Injection site erythema, percentage of subjects (healthy subjects [1]) [%]","Nasopharyngitis, number of subjects (healthy subjects [1])","Nasopharyngitis, percentage of subjects (healthy subjects [1]) [%]",Number of TEAE events (healthy subjects [1]) [events],"Subjects with at least one TEAE, percentage (healthy subjects [1]) [%]","Subjects with at least one treatment‐emergent adverse event (TEAE), number (healthy subjects [1]) [subjects]","t50%‐early (time to half‐maximum before Cmax) [2, 4]","t50%‐late (time to half‐maximum after Cmax) [2, 4]","tmax (time to maximum observed insulin aspart concentration) [2, 4]","λz (terminal elimination rate constant) [2, 4]","AUCGIR,0‐4h LS‐mean ratio (healthy subjects [3])","AUCGIR,0‐6h LS‐mean ratio (healthy subjects [3])","AUCGIR,6h‐last LS‐mean ratio (healthy subjects [3])","Hypoglycaemia, events (one subject each) (healthy subjects [1])","AUC0‐6h LS‐mean ratio [2, 5]","AUC6‐12h LS‐mean ratio [2, 5]"
Insulin aspart [Ref‐InsAsp‐EU],eight,11.9,one,1.5,two,3.0,13,19.4,13,0.45 (0.12) h,3.1 (0.84) h,1.10 (0.53) h,0.86 (0.28) /h,–,–,–,–,–,–
Insulin aspart [Ref‐InsAsp‐US],five,7.2,one,1.4,none,–,12,15.9,11,–,3.13 (0.86) h,1.11 (0.45) h,0.82 (0.27) /h,94.11 (90.37; 97.99) ^b %,94.81 (91.46; 98.27) ^b %,101.05 (95.75; 106.64) ^b %,one,99.71 (97.90; 101.52) %,107.18 (83.81; 137.45) %
"MYL‐1601D: rapid‐acting human insulin analogue, biosimilar insulin aspart 100 U/mL, produced by recombinant DNA technology utilizing Pichia pastoris (Mylan)",four,5.7,two,2.9,three,4.3,18,15.7,–,–,–,–,–,–,–,–,one,–,–
